The values below come from publication PMC11100557 (Science Advances, 2024).

One assay has as its target KIN10 mutant 3 (Arabidopsis thaliana, UniProt Q38997, K63A/K69A/L73A/R65A/R66A). Description: MST binding of ATP to KIN10 mutant 3. The note with it: fig. S5. The method, boiled down: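 KIN10 kinase-domain mutant 3 (K63A-R65A-R66A-K69A-L73A), N-His6, expressed in E. coli BL21(DE3), Ni-NTA purified. Protein labeled with NT647 via NHS coupling to lysines (30 min on ice), free dye removed by size exclusion into MST buffer (50 mM phosphate pH 7.4, 150 mM NaCl, MgCl2, 1 mM DTT, 0.05% Tween 20).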

Assay [1] has as its target T1, WT KIN10 (Arabidopsis thaliana, UniProt Q38997). The experiment in a line: MST binding of T6P to WT KIN10 kinase domain.
Assay [2] addresses KIN10 mutant 1 (R23A-R32A-K34A) (Arabidopsis thaliana, UniProt Q38997, K34A/R23A/R32A). Description: MST binding of T6P to KIN10 mutant 1. The method, boiled down:
(§1)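 Alanine-substituted KIN10 kinase domain was made by overlap PCR and cloned into pET28a. It was expressed with an N-terminal His6 tag in E. coli BL21(DE3) and Ni-NTA purified. Protein was NT647-NHS labelled and desalted into phosphate buffer pH 7.4 with NaCl, DTT and Tween 20. 100 nM labelled protein was mixed with a T6P serial dilution, and MST was read at 25°C (40% MST, 80% LED power).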

Assay [3] deals with KIN10 mutant 2 (R52A-R53A-K54A-K56A) (Arabidopsis thaliana, UniProt Q38997, K54A/K56A/R52A/R53A). Description: MST binding of T6P to KIN10 mutant 2. The method, boiled down:
as §1

Assay [4] has as its target T2, KIN10 mutant 3 (K63A-R65A-R66A-K69A-L73A) (Arabidopsis thaliana, UniProt Q38997, K63A/K69A/L73A/R65A/R66A). Description: MST binding of T6P to KIN10 mutant 3.
Another assay addresses KIN10 K63A (Arabidopsis thaliana, UniProt Q38997, K63A). The experiment in a line: MST binding of T6P to KIN10 K63A. An outline of the steps:
(§2)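 N-terminal His6-tagged recombinant KIN10 was expressed in E. coli BL21(DE3), Ni-NTA purified, and NT647-labelled on lysines via NHS coupling. Free dye was removed by size exclusion into MST buffer (50 mM phosphate pH 7.4, 150 mM NaCl, 1 mM DTT, 0.05% Tween 20). 100 nM labelled protein was titrated with serially diluted T6P. Microscale thermophoresis was run at 25°C, 40% MST power and 80% LED power.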

In a further assay the target is KIN10 R66A (Arabidopsis thaliana, UniProt Q38997, R66A). Description: MST binding of T6P to KIN10 R66A. The method, boiled down:
as §2

The next assay addresses KIN10 R141A (Arabidopsis thaliana, UniProt Q38997, R141A). Description: MST binding of T6P to KIN10 R141A. An outline of the steps: as §2
In the next assay the target is KIN10 K63A-R66A-R141A (Arabidopsis thaliana, UniProt Q38997, K63A/R141A/R66A). The experiment in a line: biochemical. It counts as binding.
Sequence of KIN10 K63A-R66A-R141A (Q38997 19-271 K63A/R66A/R141A limits assumed): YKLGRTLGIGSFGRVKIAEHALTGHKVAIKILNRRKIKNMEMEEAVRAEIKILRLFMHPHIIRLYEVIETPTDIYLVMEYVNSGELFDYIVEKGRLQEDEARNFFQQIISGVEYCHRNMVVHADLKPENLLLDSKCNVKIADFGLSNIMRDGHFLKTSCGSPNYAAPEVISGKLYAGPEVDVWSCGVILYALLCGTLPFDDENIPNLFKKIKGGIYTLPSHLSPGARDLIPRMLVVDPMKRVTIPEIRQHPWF
The target in assay [5] is T1, WT KIN10. Description: KIN10 kinase activity assay with SPS peptide, WT KIN10. It counts as biochemical.
The target of assay [6] is T2, KIN10 mutant 3 (K63A-R65A-R66A-K69A-L73A). The experiment in a line: KIN10 kinase activity assay with SPS peptide, mutant 3. It counts as biochemical. The note with it: 1 mM T6P, 50 nM KIN10 mutant 3 plus 50 nM GRIK1.
Another assay deals with KIN10 mutant 1 (Arabidopsis thaliana, UniProt Q38997, K34A/R23A/R32A). Description: KIN10 kinase activity assay with SPS peptide, mutant 1. It counts as biochemical. Particulars: 1 mM T6P, 200 ng KIN10 mutant 1 and 200 ng GRIK1.
Sequence of KIN10 mutant 1 (Q38997 19-271 R23A/R32A/K34A limits assumed): as the sequence (Q38997 19-271 K63A/R66A/R141A limits assumed) above, with R5A, R14A, K16A, A45K, A48R, A123R counted along it
The next assay addresses KIN10 mutant 2 (Arabidopsis thaliana, UniProt Q38997, K54A/K56A/R52A/R53A). The experiment in a line: KIN10 kinase activity assay with SPS peptide, mutant 2. It counts as biochemical. The note with it: 1 mM T6P, 200 ng KIN10 mutant 2 and 200 ng GRIK1.
Assay [7] addresses plant α-catalytic subunit of SnRK1 (Arabidopsis thaliana, UniProt Q38997). The experiment in a line: Inhibition of the SnRK1 α-catalytic subunit by sugar phosphates. It is filed as biochemical. Particulars: table S4.
The next assay concerns GRIK1-KIN10. The note with it: MST; ref Zhai et al. ([9]); cited from earlier work.

T1 sequence (Q38997 19-271 limits assumed): as the sequence (Q38997 19-271 K63A/R66A/R141A limits assumed) above, with A45K, A48R, A123R counted along it
T2 sequence (Q38997 19-271 K63A/R65A/R66A/K69A/L73A limits assumed): as the sequence (Q38997 19-271 K63A/R66A/R141A limits assumed) above, with R47A, K51A, L55A, A123R counted along it
Sequence of KIN10 K63A (Q38997 19-271 K63A limits assumed): as the sequence (Q38997 19-271 K63A/R66A/R141A limits assumed) above, with A48R, A123R counted along it
Sequence of KIN10 mutant 1 (R23A-R32A-K34A) (Q38997 19-271 R23A/R32A/K34A limits assumed): as the sequence (Q38997 19-271 K63A/R66A/R141A limits assumed) above, with R5A, R14A, K16A, A45K, A48R, A123R counted along it
Sequence of KIN10 mutant 2 (R52A-R53A-K54A-K56A) (Q38997 19-271 R52A/R53A/K54A/K56A limits assumed): as the sequence (Q38997 19-271 K63A/R66A/R141A limits assumed) above, with R34A, R35A, K36A, K38A, A45K, A48R, A123R counted along it
Sequence of KIN10 R141A (Q38997 19-271 R141A limits assumed): as the sequence (Q38997 19-271 K63A/R66A/R141A limits assumed) above, with A45K, A48R counted along it
Sequence of plant α-catalytic subunit of SnRK1 (Q38997 19-271 limits assumed): as the sequence (Q38997 19-271 K63A/R66A/R141A limits assumed) above, with A45K, A48R, A123R counted along it
Sequence of KIN10 R66A (Q38997 19-271 R66A limits assumed): as the sequence (Q38997 19-271 K63A/R66A/R141A limits assumed) above, with A45K, A123R counted along it
Sequence of KIN10 mutant 3 (Q38997 19-271 K63A/R65A/R66A/K69A/L73A limits assumed): as the sequence (Q38997 19-271 K63A/R66A/R141A limits assumed) above, with R47A, K51A, L55A, A123R counted along it
Sequence of KIN10 mutant 2 (Q38997 19-271 R52A/R53A/K54A/K56A limits assumed): as the sequence (Q38997 19-271 K63A/R66A/R141A limits assumed) above, with R34A, R35A, K36A, K38A, A45K, A48R, A123R counted along it

For the compound `Nc1ncnc2c1ncn2[C@@H]1O[C@H](COP(=O)(O)OP(=O)(O)OP(=O)(O)O)[C@@H](O)[C@H]1O` [ATP, adenosine triphosphate], the “Kd for ATP, mutant 3 compared with WT KIN10” value on KIN10 mutant 3 was “no change”.

In the case of `O=P(O)(O)OC[C@H]1O[C@H](O[C@H]2O[C@H](CO)[C@@H](O)[C@H](O)[C@H]2O)[C@H](O)[C@@H](O)[C@@H]1O` [T6P, trehalose 6-phosphate], the Kd on WT KIN10 [1] is 28 ± 4 µM; in assay [2], 26 ± 6 µM; in assay [3], 34 ± 5 µM; in assay [4], 165 ± 21 µM; at KIN10 K63A, 47 ± 7 µM; on KIN10 R66A, 40 ± 5 µM. For the same compound, the Kd at KIN10 R141A is 52 ± 7 µM; on KIN10 K63A-R66A-R141A (Kds determined by MST, KIN10 K63A-R66A-R141A, Table 2 series), 143 µM. Moreover, the “Kd by MST” value is “no significant difference” in assay [2] (KIN10 mutant 1, Table 1 series) and “no significant difference” in assay [3] (KIN10 mutant 2, Table 1 series). The “reduction of affinity of T6P binding versus WT KIN10” value in [4] (mutant 3 versus WT) is reported as “fivefold”. The “increase of Kd versus WT” value at KIN10 K63A (span over the three single mutants K63A, R66A and R141A, versus WT) is 1.9- to 2.5 fold. The “increase in Kd versus WT” value at KIN10 K63A-R66A-R141A (triple mutant K63A-R66A-R141A versus WT) is on record as “sevenfold”. Moreover, inhibition against WT KIN10 [5] was half-maximal at 40 µM (IC50). For the same compound, the “change of basal activity of WT KIN10 on addition of T6P” value on WT KIN10 [5] (1 mM T6P, 50 nM KIN10, no GRIK1) is listed as “doubling”. Moreover, the “reduction of mutant 3 activation by GRIK1 in the presence of T6P” value in [6] is listed as “no reduction”. Moreover, the “activation of mutant 1 by GRIK1 in the presence of T6P” value on KIN10 mutant 1 is “reduced”. For the same compound, the “activation of mutant 2 by GRIK1 in the presence of T6P” value at KIN10 mutant 2 is reported as “reduced”. Also, the “inhibition of the plant α-catalytic subunit of SnRK1” value in assay [7] was “specifically inhibited”. Besides, the “reduction of affinity of GRIK1 for KIN10 on T6P binding” value in the assay with GRIK1-KIN10 was “threefold”.

By Kd is commonly meant the free concentration of one partner at which half of the binding sites on the other are occupied at equilibrium, for simple one-to-one binding. Read a low Kd as tighter binding. In general, IC50 refers to the midpoint of a concentration-inhibition curve. A low value points to greater potency in that assay.
